Only a selection was taken, and hits are over-represented in it overall.
STK33 inh: inhibitors of human STK33 kinase; 320,000 compounds, 0.073% hits; purified STK33, MBP phosphorylation, ADP-Glo luminescence; inhibition, % at 10 µM; Q9BYT3;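 active = inhibition at or above 25%, using the most active replicate where run in duplicate; inactive = inhibition below 25%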
Target sequence (Q9BYT3 whole entry, looked up): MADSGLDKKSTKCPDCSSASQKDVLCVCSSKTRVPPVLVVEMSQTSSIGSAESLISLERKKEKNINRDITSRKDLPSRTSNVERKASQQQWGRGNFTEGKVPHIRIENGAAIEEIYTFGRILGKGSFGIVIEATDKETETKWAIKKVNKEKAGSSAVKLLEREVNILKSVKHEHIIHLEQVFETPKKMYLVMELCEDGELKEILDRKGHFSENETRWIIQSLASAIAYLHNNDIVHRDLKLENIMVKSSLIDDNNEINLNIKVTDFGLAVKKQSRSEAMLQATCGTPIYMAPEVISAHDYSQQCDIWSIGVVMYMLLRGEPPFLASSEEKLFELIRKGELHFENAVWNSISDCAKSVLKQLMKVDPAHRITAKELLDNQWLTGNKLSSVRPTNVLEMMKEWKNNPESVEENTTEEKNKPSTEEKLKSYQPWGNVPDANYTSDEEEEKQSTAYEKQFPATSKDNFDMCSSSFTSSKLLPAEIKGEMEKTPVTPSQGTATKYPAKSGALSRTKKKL
DYRK1A inh: inhibitors of rat Dyrk1A kinase. ADP-Glo luminescence, NFATc1 peptide. inhibition, % at 12.5 µM. Q63470. 310,000 compounds, 0.43% hits; in the data active = inhibition above about 50%;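 also: plate controls were vehicle with enzyme for no effect and no enzyme for full effect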
GSK3 alpha inh: inhibitors of human GSK-3 alpha kinase; inhibition, % at 10 µM; 320,000 compounds, 0.1% hits; ADP-Glo luminescence, 60 min; P49840;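 active = more than half of replicates show inhibition above 20%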;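 also: GST-tagged GSK-3 alpha with peptide substrate and 25 µM ATP; 0% = DMSO neutral wells and 100% = GW8510 positive control wells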
GSK3beta inhib: blocks human GSK3beta kinase activity; P49841; GST-GSK3beta kinase, ADP-Glo luminescence, 60 min; active compounds read low; activity score (negative = inhibition), % at 10 µM; 300,000 compounds, 0.038% hits; AID 2097;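 active = more than half of replicate wells score below -50%, meaning over 50% inhibition versus plate controls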;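 also: 0% = median DMSO wells and -100% = median GW8510 positive control wells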
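test system = GST-tagged human GSK3beta kinase, cell-free | reagent = 25 µM ATP with peptide substrate | dosing = one dose of 10 µM per compound | schedule = 60 min reaction, RT | detection = luminescent ADP-Glo measurement of ADP formed | control set = DMSO neutral wells and GW8510 at 20 µM as positive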
Active calls of the source: *; . = no result given.

SMILES | STK33 inh | DYRK1A inh | GSK3 alpha inh | GSK3beta inhib
COc1ccc(C(=O)NCc2nnc(SCC(=O)NCCc3ccccc3)o2)cc1 | -2.6 | -3.9 | 10.8 | -2.7
N#C/C(=C\c1ccc(O)cc1)C(=O)NCc1cccc(Cl)c1 | 11.1 | 51.0* | 0.3 | 1.2
Cc1ccc(NC(=O)COC(=O)c2ccc(F)cc2Cl)c(Br)c1 | -0.8 | . | -1.6 | 1.5
Cc1noc(C)c1S(=O)(=O)Nc1ccc2c(c1)C(=O)N([C@H](C)CO)C[C@H](C)[C@@H](CN(C)C(=O)Nc1ccc3c(c1)OCO3)O2 | . | -0.3 | . | .
CC(C)CCNc1nc(N)c([N+](=O)[O-])c(NCC2CCCO2)n1 (stereo not drawn) | 4.4 | 35.4 | 73.5* | -41.6
CSC1=NSC2=NC(=O)/C(=C\c3cccs3)C(=N)N12 | 1.4 | -0.7 | 2.4 | 2.3
Oc1[nH]c2ccccc2c1N=NC(=S)N1CCOCC1 | -2.7 | 13.4 | -4.1 | 0.3
C=CC(=O)Nc1ccc(Nc2nc(NC3CCC(N(C)C)CC3)nc3c2ncn3C(C)C)cc1 (stereo not drawn) | 80.6* | 93.4* | 14.6 | .
O=C(CCc1ccc(O)cc1)c1c(O)cc(O)cc1O | 30.3* | 33.2 | 9.2 | -7.0
O=C(CSc1ccccc1)Nc1ccc2c(c1)C(=O)NC2=O | 21.9 | 45.1 | 60.4* | 0.7
O=c1cc(-c2ccccc2Cl)oc2ccc([N+](=O)[O-])c(O)c12 | -0.1 | 22.1 | -4.0 | -3.0
CCC(=O)Nc1c(C#N)c2nc3ccccc3nc2n1C1CCCCC1 | -1.7 | 43.8 | 9.9 | -11.1
Nc1nc(NCCCN2CCOCC2)nc(Nc2cccc(Cl)c2)c1[N+](=O)[O-] | 2.5 | -0.1 | 77.9* | -76.7*
CN(C)S(=O)(=O)c1cccc(NC(=S)Nc2ccc3cn[nH]c3c2)c1 | 47.5* | . | 22.4 | -0.6
Nc1cc(C(=O)O)c(N)c2c1C(=O)c1ccccc1C2=O | 76.8* | 7.5 | 54.5* | -1.4
CN(C)/C=C/C(=O)c1ccc2noc(-c3ccccc3)c2c1 | 45.3* | 5.5 | 9.5 | -0.9
COc1ccc(OC)c(C(=O)c2coc3ccc(O)c(CN(C)C)c23)c1 | -1.3 | -2.7 | -0.3 | 2.8
O=C(Nc1ccn(CC(=O)N2CCN(c3ccccn3)CC2)c(=O)n1)OCc1ccccc1 | -1.1 | -6.8 | -2.2 | .
CN(C)C1=NC(=O)/C(=C/c2ccc(-c3ccc(S(N)(=O)=O)cc3)o2)S1 | 4.0 | . | 19.2 | -3.8
CC1CN(C(=O)Cn2c(=O)oc3ccccc32)CC(C)O1 (stereo not drawn) | -1.3 | 3.8 | -3.4 | 2.2
COc1ccccc1NC(=O)Nc1ncccc1C | 30.0* | 7.3 | -0.5 | 3.4
Cc1ncc(CO)c(/C=N/NC(=S)Nc2ccc(F)cc2)c1O | -2.2 | 3.2 | 5.5 | 2.5
O=C(CCS(=O)(=O)c1cccc2nonc12)Nc1ccc(Br)cc1 | -0.3 | -0.7 | -0.9 | 0.4
C#CCOCCOCCOCCNc1nc(N2CCN(C(=O)CCCCCCCCCCNC(=O)[C@H](CCCCN)n3cc(C[C@@H](C)CC)nn3)CC2)nc(N2CCN(C(=O)CCCCCCCCCCNC(=O)[C@H](CCCN=C(N)N)n3cc(C[C@@H](C)CC)nn3)CC2)n1 | 29.2* | 27.2 | 13.5 | .
O=C(Nc1ccccc1-c1ccccc1)c1ccc(Br)o1 | 36.4* | 11.9 | 0.9 | 0.9
SMILES | STK33 inh | DYRK1A inh | GSK3 alpha inh | GSK3beta inhib
O=C(Nc1nc(-c2ccc3c(c2)OCO3)cs1)C1COc2ccccc2O1 (stereo not drawn) | 0.0 | 19.9 | -1.2 | -1.6
O=C(O)c1cccc(Nc2nc(-c3cccnc3)nc3ccccc23)c1 | 31.7* | 17.5 | 43.6 | -0.8
CCSc1ccc2nnc(-c3ccc(F)cc3)n2n1 | -1.5 | 43.7 | 81.7* | -76.2*
COc1ccc(S(=O)(=O)N2CCOCC2)cc1NC(=O)/C=C/c1ccccc1 | . | -6.3 | . | .
COc1ccc2occ(C(=O)c3coc4ccc(O)c(CN(C)C)c34)c2c1 | 3.7 | 17.8 | 85.0* | -68.4*
COc1ccc(CCNC(=O)CCNC(=O)c2ccccc2Cl)cc1 | -1.7 | 1.9 | -2.0 | 0.5
COc1cc(COC(=O)c2cnc(C)cn2)c(OC)cc1Br | -0.3 | 6.5 | -0.1 | -3.4
CC(=O)N1CCc2c(sc(NC(=O)CN3C(=O)CCC3=O)c2C(N)=O)C1 | 0.1 | 28.3 | 92.7* | -78.6*
Cc1ccc(C2C3=C(CC(C)(C)CC3=O)Nc3n[nH]c(C)c32)cc1 (stereo not drawn) | 2.3 | 7.9 | 77.3* | -60.0*
Cc1ccc(NC(=O)c2cccc(C(=O)Nc3ccc(C)cc3C(=O)O)c2)c(C(=O)O)c1 | 37.4* | -1.0 | -2.8 | 10.2
CCN1C(=O)CC(C(C)C)N(C2CCCC2)c2nc(Nc3ccc(C(=O)NC4CCN(C)CC4)cc3OC)ncc21 (stereo not drawn) | . | 3.3 | . | .
Nc1nonc1-n1nnc(C(=O)N/N=C/c2ccccc2Cl)c1CN1CCOCC1 | -0.2 | 5.0 | 50.5* | -2.4
COc1cc(/C=C/C(=O)/C=C(O)/C=C/c2ccc(O)c(OC)c2)ccc1O | 61.1* | 36.4 | 2.4 | .

Compound activity as filed in PubChem.
